# Assay results gathered from unrelated publications.
# Each line is one published result; the experiments were not run side by side.
# Target: Mitogen-activated protein kinase 12 (MAPK12, Homo sapiens, UniProt P53778)
# One construct used (P53778 1-367): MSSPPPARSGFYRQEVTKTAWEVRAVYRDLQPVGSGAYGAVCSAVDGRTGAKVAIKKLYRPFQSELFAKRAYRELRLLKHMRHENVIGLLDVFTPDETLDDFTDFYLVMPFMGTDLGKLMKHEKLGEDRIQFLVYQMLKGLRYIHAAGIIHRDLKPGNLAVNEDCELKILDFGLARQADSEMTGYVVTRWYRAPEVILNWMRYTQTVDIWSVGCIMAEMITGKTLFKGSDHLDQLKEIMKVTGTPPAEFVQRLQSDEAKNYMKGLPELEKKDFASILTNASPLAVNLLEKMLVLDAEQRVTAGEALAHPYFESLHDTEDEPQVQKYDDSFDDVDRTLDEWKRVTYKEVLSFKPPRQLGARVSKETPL
Structure (SMILES),assay,conditions,remaining binding
Cc1cc(NC(=O)c2cccc(S(F)(F)(F)(F)F)c2)cc(-n2ccn3nc(-c4cccnc4)cc23)c1,"cell-free assay, competition with immobilised ligand",1 µM,41.7%
COc1cnc(Nc2cccc(S(N)(=O)=O)c2)nc1N1CCN(c2ccccc2)C(=O)C1,"binding, competition with immobilised ligand",1 µM,100%
CN(CCCC(F)(F)F)c1nccc(-c2cnn3ncccc23)n1,binding,1 µM,100%
C=CC(=O)N1CCC(C(=O)NCC(=O)N2CCN(c3nc(-c4cnc(N)nc4C(F)F)nc(N4CCOCC4)n3)CC2)CC1,"binding, competition with immobilised ligand",1 µM,96%
C[C@@H]1CCN(c2nccc(-c3cnn4ncccc34)n2)C1,binding,1 µM,47%
O=C(NCC1CCOCC1)c1n[nH]cc1NC(=O)c1c(F)cccc1F,"binding, competition with immobilised ligand",1 µM,100%
Nc1ncc2c(n1)-c1c([nH]c3ccc(C#CC4CC4)cc13)CCCC2,"binding, competition with immobilised ligand",1 µM,98%
O=C(Nc1cccnn1)N1CC(C/C=C/c2cncc(Oc3ccc(C(F)(F)F)cn3)n2)C1,"cell-free assay, competition with immobilised ligand",1 µM,100%
c1cnn2ncc(-c3ccnc(N4CCC45COC5)n3)c2c1,binding,1 µM,65%
c1cncc(-c2cccc(Nc3nccc(NC4CCCCC4)n3)c2)c1,"binding, competition with immobilised ligand",10 µM,84%
CN(C)c1nccc(-c2cnn3ncccc23)n1,binding,1 µM,60%
O=C(NCCCN1CCOCC1)c1ccc(Nc2nccc(-c3cc4ccccc4s3)n2)cc1,"binding, competition with immobilised ligand",1 µM,100%
Cc1cc(Nc2nccc(C)n2)cc(-c2cnc([C@@]3(O)CC[C@H](C(=O)O)C(C)(C)C3)s2)c1,"binding, competition with immobilised ligand",1 µM,31.2%
Cc1cnn2ncc(-c3ccnc(N(C)C)n3)c2c1,binding,1 µM,85%
C[C@@H]1CN(c2cc(-c3n[nH]c4ccc(OC5(C)CC5)cc34)ncn2)C[C@H](C)O1,"cell-free assay, competition with immobilised ligand",0.1 µM,96%
CN(C)c1nccc(-c2cnc3ncccn23)n1,binding,1 µM,90%
O=C(Nc1cnc(Oc2ccc(F)cc2)nc1)N1CCc2ncccc2[C@@H]1c1ccc(F)cc1,"cell-free assay, competition with immobilised ligand",1 µM,96%
O=C(c1ccc(Nc2ncc(Cl)c(-c3cc4ccccc4s3)n2)cc1)N1CCC(N2CCCC2)CC1,"binding, competition with immobilised ligand",1 µM,86%
CN(c1ccnc(CNc2nc(Nc3ccc4c(c3)CC(=O)N4)ncc2C(F)(F)F)n1)S(C)(=O)=O,"cell-free assay, competition with immobilised ligand",1 µM,58%
O=C(c1ccc(Nc2nccc(-c3cc4ccccc4s3)n2)cc1)N1CCC(N2CCCC2)CC1,"binding, competition with immobilised ligand",1 µM,88%
